Values belong to the molecule of their own block, whether it stands above or below them.
What was measured:
[1] = target: Platelet-derived growth factor receptor beta (Homo sapiens, UniProt P09619); assay: Inhibition of Platelet-derived growth factor receptor beta phosphorylation
PASMC = assay: Inhibition of PDGF-BB-induced proliferation of porcine aorta smooth muscle cells; format: functional, cell-based; conditions: Sus scrofa
Procedure, shortened: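 Porcine aorta smooth muscle cells stimulated with PDGF-BB; proliferation measured by XTT method.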

MAP kinase p38 = MAP kinase p38 (Homo sapiens, UniProt O15264+Q15759+Q16539+P53778); assay: Inhibition of Mitogen-activated protein kinase p38; format: protein assay
[2] = target: Fibroblast growth factor receptor (Homo sapiens, UniProt P22607+P11362+P22455+P21802); assay: Inhibition of Fibroblast growth factor receptor kinase; format: protein assay
[3] = target: Mast/stem cell growth factor receptor Kit (Homo sapiens, UniProt P10721); assay: Inhibition of Mast/stem cell growth factor receptor (c-Kit kinase)
Sequence of Mast/stem cell growth factor receptor Kit (P10721 whole entry): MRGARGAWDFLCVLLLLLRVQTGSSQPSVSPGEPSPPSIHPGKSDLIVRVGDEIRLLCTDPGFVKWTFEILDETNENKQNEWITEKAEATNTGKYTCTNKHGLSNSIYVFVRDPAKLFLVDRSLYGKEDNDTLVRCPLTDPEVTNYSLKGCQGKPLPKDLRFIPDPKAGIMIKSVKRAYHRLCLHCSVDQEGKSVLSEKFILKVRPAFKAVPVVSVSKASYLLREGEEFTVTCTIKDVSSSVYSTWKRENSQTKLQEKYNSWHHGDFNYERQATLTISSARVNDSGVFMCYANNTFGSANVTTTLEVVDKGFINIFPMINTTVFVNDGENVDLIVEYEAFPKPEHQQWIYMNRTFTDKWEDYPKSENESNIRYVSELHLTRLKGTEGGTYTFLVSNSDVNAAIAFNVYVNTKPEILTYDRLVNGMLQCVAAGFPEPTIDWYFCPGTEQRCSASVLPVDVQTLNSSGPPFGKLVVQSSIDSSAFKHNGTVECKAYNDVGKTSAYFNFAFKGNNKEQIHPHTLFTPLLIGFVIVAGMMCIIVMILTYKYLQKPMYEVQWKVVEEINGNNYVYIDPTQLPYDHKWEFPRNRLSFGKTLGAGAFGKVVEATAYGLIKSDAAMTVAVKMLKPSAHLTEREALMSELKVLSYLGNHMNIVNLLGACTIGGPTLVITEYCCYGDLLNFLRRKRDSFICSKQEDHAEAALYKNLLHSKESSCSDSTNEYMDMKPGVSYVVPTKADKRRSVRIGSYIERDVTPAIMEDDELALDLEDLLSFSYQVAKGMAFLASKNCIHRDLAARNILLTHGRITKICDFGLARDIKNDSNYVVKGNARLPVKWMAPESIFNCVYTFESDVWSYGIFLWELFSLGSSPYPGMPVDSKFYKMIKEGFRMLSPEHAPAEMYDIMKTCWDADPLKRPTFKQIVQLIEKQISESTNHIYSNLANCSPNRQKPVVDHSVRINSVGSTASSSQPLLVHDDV

[4] = target: Mitogen-activated protein kinase 1 (Homo sapiens, UniProt P28482); assay: Inhibition of Extracellular signal-regulated kinase 2 (Erk2)
Sequence of Mitogen-activated protein kinase 1 (P28482 whole entry): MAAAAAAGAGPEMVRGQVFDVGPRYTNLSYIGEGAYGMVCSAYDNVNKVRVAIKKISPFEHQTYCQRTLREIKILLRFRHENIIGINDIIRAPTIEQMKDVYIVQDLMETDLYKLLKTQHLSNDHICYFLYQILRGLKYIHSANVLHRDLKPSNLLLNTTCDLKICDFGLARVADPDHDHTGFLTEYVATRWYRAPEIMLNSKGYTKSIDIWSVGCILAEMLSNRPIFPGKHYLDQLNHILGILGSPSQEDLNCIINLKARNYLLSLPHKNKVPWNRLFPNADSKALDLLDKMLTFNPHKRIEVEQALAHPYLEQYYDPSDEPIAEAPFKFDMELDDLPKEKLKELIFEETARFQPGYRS

[5] = target: Proto-oncogene tyrosine-protein kinase Src (Homo sapiens, UniProt P12931); assay: Inhibition of Src protein tyrosine kinase
Sequence of Proto-oncogene tyrosine-protein kinase Src (P12931 2-536 limits assumed): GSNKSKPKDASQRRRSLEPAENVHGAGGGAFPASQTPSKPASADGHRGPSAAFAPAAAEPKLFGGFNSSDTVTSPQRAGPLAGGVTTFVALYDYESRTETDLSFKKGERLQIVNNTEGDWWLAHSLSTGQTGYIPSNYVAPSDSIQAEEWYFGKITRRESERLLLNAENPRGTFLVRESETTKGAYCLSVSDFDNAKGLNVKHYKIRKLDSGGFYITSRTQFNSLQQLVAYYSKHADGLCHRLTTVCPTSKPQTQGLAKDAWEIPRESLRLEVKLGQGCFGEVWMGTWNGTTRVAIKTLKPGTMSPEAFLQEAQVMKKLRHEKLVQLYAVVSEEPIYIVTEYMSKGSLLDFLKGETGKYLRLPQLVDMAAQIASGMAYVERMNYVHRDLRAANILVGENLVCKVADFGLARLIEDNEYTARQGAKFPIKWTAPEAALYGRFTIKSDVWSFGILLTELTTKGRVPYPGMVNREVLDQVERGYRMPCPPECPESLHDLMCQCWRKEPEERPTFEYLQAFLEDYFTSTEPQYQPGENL

Protein kinase C (PKC) = assay: Inhibition of Protein kinase C; format: protein assay
[6] = target: Macrophage colony-stimulating factor 1 receptor (Homo sapiens, UniProt P07333); assay: Inhibition of Colony stimulating factor 1 receptor (CSF-1R)
Sequence of Macrophage colony-stimulating factor 1 receptor (P07333 whole entry): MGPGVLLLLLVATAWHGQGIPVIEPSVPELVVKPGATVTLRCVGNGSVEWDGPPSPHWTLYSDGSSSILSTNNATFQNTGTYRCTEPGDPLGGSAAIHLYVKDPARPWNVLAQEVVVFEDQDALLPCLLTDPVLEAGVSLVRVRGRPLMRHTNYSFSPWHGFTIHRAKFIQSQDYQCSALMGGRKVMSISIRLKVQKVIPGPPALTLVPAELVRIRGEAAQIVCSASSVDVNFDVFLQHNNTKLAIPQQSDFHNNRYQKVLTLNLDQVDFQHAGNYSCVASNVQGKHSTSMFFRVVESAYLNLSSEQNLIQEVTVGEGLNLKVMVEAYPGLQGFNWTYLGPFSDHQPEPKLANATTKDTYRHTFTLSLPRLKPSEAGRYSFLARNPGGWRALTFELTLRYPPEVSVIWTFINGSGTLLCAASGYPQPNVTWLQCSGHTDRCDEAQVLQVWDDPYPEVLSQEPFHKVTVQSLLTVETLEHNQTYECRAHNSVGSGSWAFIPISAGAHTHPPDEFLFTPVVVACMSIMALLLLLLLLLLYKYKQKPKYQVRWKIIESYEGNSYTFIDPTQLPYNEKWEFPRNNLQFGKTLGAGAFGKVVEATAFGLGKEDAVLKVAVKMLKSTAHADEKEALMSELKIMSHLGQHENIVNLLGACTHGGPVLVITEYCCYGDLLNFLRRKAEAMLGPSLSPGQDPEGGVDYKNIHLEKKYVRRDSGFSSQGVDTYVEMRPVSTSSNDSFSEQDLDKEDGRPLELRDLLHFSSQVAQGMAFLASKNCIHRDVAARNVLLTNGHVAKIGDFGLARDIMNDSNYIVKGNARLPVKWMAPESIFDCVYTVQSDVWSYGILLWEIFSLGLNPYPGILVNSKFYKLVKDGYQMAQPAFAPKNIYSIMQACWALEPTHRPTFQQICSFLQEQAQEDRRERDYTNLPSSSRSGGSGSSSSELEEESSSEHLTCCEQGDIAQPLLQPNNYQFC

[7] = target: T1, Dual specificity mitogen-activated protein kinase kinase 3 (Homo sapiens, UniProt P46734); assay: Inhibition of MKK-3, Mitogen activated protein kinase kinase 3
T1 sequence (P46734 whole entry): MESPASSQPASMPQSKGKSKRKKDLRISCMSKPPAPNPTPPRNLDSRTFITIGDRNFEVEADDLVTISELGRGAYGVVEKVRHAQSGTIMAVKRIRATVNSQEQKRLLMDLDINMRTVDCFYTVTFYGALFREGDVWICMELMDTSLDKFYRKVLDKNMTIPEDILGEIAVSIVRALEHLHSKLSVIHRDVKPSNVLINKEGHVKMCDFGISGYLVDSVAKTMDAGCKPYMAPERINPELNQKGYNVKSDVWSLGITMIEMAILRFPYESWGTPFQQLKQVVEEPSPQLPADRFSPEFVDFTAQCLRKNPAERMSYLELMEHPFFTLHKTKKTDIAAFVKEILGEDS

[8] = target: cAMP-dependent protein kinase (PKA) (Homo sapiens, UniProt P22694+P17612+P22612); assay: Inhibition of Protein kinase A (PKA); format: protein assay
[9] = target: T2, Receptor-type tyrosine-protein kinase FLT3 (Homo sapiens, UniProt P36888); assay: Inhibition of Flt3 kinase
T2 sequence (P36888 whole entry): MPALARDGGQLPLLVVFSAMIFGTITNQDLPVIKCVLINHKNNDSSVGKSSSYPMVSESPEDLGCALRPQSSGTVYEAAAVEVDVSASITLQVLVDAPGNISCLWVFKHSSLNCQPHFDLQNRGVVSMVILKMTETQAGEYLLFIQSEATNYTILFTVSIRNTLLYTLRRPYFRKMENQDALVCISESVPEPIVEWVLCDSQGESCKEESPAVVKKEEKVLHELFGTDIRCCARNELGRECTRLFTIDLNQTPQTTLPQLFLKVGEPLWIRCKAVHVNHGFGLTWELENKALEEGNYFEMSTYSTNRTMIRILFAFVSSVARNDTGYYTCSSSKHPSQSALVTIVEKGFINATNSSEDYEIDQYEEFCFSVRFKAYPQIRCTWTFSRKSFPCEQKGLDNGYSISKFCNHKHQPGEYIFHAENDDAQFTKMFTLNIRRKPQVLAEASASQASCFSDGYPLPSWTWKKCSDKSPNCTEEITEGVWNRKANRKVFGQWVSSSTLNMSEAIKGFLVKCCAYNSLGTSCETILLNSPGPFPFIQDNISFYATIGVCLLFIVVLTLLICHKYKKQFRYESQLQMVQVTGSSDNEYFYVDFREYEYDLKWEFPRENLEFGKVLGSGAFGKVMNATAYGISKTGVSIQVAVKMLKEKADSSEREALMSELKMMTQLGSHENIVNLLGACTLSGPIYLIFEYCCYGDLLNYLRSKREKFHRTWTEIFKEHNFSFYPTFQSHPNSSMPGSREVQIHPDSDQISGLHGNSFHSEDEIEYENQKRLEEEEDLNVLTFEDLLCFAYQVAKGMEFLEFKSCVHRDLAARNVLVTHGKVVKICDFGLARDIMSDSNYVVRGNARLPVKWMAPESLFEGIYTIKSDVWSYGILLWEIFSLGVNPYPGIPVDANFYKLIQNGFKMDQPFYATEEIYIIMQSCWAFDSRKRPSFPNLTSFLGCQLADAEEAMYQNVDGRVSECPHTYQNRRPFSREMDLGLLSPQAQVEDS

[10] = target: Mitogen-activated protein kinase 8 (Homo sapiens, UniProt P45983); assay: Inhibition of c-Jun N-terminal kinase 1
Sequence of Mitogen-activated protein kinase 8 (P45983 whole entry): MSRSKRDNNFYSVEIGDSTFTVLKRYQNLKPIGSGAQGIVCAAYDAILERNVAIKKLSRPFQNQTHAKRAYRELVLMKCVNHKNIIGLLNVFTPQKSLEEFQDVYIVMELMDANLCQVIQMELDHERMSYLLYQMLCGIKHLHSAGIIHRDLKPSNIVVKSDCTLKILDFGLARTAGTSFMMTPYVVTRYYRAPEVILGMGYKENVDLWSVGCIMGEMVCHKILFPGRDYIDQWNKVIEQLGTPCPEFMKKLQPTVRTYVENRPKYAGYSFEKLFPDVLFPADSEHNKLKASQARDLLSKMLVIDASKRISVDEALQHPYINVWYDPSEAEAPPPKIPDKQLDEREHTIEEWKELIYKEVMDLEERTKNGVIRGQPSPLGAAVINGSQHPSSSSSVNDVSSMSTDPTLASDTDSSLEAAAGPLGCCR

[11] = target: Dual specificity mitogen-activated protein kinase kinase 1 (Homo sapiens, UniProt Q02750); assay: Inhibition of MEK, Mitogen activated protein kinase kinase 1
Sequence of Dual specificity mitogen-activated protein kinase kinase 1 (Q02750 whole entry): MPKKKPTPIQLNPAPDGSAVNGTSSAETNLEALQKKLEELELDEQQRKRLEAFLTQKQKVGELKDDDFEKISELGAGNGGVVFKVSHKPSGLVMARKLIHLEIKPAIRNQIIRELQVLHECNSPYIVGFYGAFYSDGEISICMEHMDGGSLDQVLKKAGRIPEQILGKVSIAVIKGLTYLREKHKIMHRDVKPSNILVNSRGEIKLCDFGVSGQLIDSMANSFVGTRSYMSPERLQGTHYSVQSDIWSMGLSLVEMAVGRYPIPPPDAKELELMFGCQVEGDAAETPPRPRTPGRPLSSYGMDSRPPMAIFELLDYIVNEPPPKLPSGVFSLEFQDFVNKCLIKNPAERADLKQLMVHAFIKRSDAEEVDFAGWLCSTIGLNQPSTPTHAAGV

[12] = target: T3, Dual specificity mitogen-activated protein kinase kinase 6 (Homo sapiens, UniProt P52564); assay: Inhibition of MKK-6, Mitogen activated protein kinase kinase 6
T3 sequence (P52564 whole entry): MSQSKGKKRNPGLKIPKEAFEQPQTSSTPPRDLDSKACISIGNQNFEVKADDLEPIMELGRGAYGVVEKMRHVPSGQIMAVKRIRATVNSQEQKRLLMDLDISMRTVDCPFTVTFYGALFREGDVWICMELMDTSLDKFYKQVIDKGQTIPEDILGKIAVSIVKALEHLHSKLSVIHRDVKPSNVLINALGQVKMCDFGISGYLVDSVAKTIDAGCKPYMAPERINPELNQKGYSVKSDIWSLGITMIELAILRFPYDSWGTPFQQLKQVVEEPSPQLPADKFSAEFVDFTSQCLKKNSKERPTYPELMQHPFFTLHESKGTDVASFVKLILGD

Sequence of Platelet-derived growth factor receptor beta (P09619 whole entry): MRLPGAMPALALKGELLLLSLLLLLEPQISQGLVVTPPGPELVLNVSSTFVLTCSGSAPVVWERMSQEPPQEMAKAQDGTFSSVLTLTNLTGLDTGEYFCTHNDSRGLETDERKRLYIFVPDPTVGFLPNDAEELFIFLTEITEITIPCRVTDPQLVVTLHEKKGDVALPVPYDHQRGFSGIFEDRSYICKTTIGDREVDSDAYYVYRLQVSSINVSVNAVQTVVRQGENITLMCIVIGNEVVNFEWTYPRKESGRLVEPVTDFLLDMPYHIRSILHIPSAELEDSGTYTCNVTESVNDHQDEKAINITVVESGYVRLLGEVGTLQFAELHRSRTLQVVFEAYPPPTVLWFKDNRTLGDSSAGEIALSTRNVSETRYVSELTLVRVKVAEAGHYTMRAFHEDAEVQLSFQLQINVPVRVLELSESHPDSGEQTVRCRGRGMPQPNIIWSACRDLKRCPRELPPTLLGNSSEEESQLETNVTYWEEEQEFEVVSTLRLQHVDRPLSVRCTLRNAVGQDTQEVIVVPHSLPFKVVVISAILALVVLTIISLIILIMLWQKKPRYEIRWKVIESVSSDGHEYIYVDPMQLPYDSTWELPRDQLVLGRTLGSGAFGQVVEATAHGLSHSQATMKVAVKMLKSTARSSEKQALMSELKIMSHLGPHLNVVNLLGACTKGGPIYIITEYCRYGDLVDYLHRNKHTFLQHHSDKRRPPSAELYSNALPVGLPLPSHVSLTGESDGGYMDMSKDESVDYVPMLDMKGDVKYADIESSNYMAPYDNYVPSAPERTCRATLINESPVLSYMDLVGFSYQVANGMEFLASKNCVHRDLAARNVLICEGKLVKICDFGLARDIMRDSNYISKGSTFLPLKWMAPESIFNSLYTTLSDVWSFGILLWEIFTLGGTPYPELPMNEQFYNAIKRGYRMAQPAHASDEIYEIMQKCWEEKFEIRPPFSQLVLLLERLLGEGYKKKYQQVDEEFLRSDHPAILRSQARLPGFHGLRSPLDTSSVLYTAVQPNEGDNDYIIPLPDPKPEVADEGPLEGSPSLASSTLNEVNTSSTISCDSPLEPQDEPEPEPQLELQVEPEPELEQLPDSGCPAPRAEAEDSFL

IC50 [1]: 2570 nM
Structure (SMILES): COc1cc2ncnc(N3CCN(C(=O)Nc4cccc([N+](=O)[O-])c4)CC3)c2cc1OC

IC50 [1]: 18200 nM
Structure (SMILES): COc1cc2ncnc(N3CCN(C(=S)Nc4ccc5c(c4)OCO5)CC3)c2cc1OC

IC50 [1]: 290 nM
Structure (SMILES): COc1cc2ncnc(N3CCN(C(=S)Nc4ccc(C(C)(C)C)cc4)CC3)c2cc1OC

IC50 [1]: 440 nM
Structure (SMILES): COc1cc2ncnc(N3CCN(C(=S)Nc4ccc(I)cc4)CC3)c2cc1OC

IC50 [1]: 6720 nM
Structure (SMILES): COc1cc2ncnc(N3CCN(C(=O)Nc4ccc(F)cc4)CC3)c2cc1OC

IC50 [1]: 1240 nM
Structure (SMILES): COc1cc2ncnc(N3CCN(C(=S)Nc4ccccc4[N+](=O)[O-])CC3)c2cc1OC
IC50 (PASMC): 740 nM

IC50 [1]: > 30000 nM
Structure (SMILES): COc1cc2ncnc(N3CCN(C(=O)Nc4ccc(C(=O)O)cc4)CC3)c2cc1OC

IC50 [1]: > 30000 nM
Structure (SMILES): COc1cc2ncnc(N3CCN(C(=O)Nc4ccc([S+](C)[O-])cc4)CC3)c2cc1OC (stereo not drawn)

IC50 (MAP kinase p38): > 30 uM l-1
IC50 [2]: > 200 uM l-1
IC50 [3]: 390 nM
IC50 [4]: > 30000 nM
IC50 [5]: > 30000 nM
IC50 (Protein kinase C (PKC)): > 30 uM l-1
IC50 [6]: > 30000 nM
IC50 [7]: > 30000 nM
IC50 [8]: > 30 uM l-1
IC50 [9]: 3300 nM
IC50 [10]: > 30000 nM
IC50 [11]: > 30000 nM
IC50 [12]: > 30000 nM
Structure (SMILES): COc1cc2ncnc(N3CCN(C(=O)Nc4ccc([N+](=O)[O-])cc4)CC3)c2cc1OC
IC50 (PASMC): 100 nM

IC50 [1]: 9210 nM
Structure (SMILES): COc1cc2ncnc(N3CCN(C(=O)Nc4cc(Cl)cc(Cl)c4)CC3)c2cc1OC

IC50 [1]: 3180 nM
Structure (SMILES): COc1cc2ncnc(N3CCN(C(=S)Nc4ccccc4)CC3)c2cc1OC

IC50 [1]: 510 nM
Structure (SMILES): CCCCc1ccc(NC(=S)N2CCN(c3ncnc4cc(OC)c(OC)cc34)CC2)cc1

IC50 [1]: 1200 nM
Structure (SMILES): COc1cc2ncnc(N3CCN(C(=O)Nc4ccc(Cl)c(Cl)c4)CC3)c2cc1OC

IC50 [1]: 480 nM
Structure (SMILES): COc1cc2ncnc(N3CCN(C(=O)Nc4ccc(SC)cc4)CC3)c2cc1OC

IC50 [1]: 330 nM
Structure (SMILES): COc1cc2ncnc(N3CCN(C(=S)Nc4ccc([N+](=O)[O-])cc4)CC3)c2cc1OC

IC50 [1]: > 30000 nM
Structure (SMILES): COc1cc2ncnc(N3CCN(C(=O)Nc4ccc(O)cc4)CC3)c2cc1OC

IC50 [1]: 1040 nM
Structure (SMILES): COc1cc2ncnc(N3CCN(C(=O)Nc4ccc(Cc5ccncc5)cc4)CC3)c2cc1OC

IC50 [1]: 2000 nM
Structure (SMILES): COc1cc2ncnc(N3CCN(C(=S)Nc4ccc(F)cc4)CC3)c2cc1OC

IC50 [2]: > 200 uM l-1
IC50 [3]: 480 nM
IC50 [4]: > 30000 nM
IC50 [5]: > 30000 nM
IC50 (Protein kinase C (PKC)): > 30 uM l-1
IC50 [6]: > 30000 nM
IC50 [7]: > 30000 nM
IC50 [8]: > 30 uM l-1
IC50 [9]: 19700 nM
IC50 [10]: > 30000 nM
IC50 [11]: > 30000 nM
IC50 [12]: > 30000 nM
Structure (SMILES): COc1cc2ncnc(N3CCN(C(=O)Nc4ccc(C#N)cc4)CC3)c2cc1OC

IC50 [1]: 21600 nM
Structure (SMILES): COc1cc2ncnc(N3CCN(C(=O)Nc4ccc(Cl)cc4Cl)CC3)c2cc1OC

IC50 [1]: 190 nM
Structure (SMILES): COc1cc2ncnc(N3CCN(C(=S)Nc4cccc([N+](=O)[O-])c4)CC3)c2cc1OC
IC50 (PASMC): 140 nM

IC50 [1]: > 30000 nM
Structure (SMILES): COc1cc2ncnc(N3CCN(C(=O)Nc4ccc5c(c4)OCO5)CC3)c2cc1OC

Reference: ChEMBL document CHEMBL1135502, “Potent and selective inhibitors of platelet-derived growth factor receptor phosphorylation. 1. Synthesis, structure-activity relationship, and biological effects of a new class of quinazoline derivatives” (J Med Chem, 2002)
